Source: the RNAGym collection of RNA variant scans (doi:10.1126/science.aae0568)
This sample holds only a part of the variants without activity.

B1: tRNA (parent)
chain: GUUCCGUUGGCGUAAUGGUAACGCGUCUCCCUCCUAAGGAGAAGACUGCGGGUUCGAGUCCCGUACGGAACG

Variants of: B1
Assay: yeast fitness relative to wild type (ratio to wild type); higher = fitter; tRNA-Arg(CCU), competitive growth, 37 C, YPD
How it was run: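 Amplicons of the tRNA-Arg(CCU) gene were sequenced, 100-nucleotide paired-end, from the start population and from each end population of a pooled yeast competition. The competition, in six parallel replicates, lasted 24 hours in YPD at 37°C. Fitness relative to wild type was calculated from changes in genotype frequencies. Genotypes had to have ≥ 100 starting reads, and estimates < 0.5 were set to 0.5.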

Point of comparison: GUUCCGUUGGUGUAAUGGUAACGGGUGUCCCUCCUAAGGAGAAGACUGCGGAUUCGAGUCCCGUACGGAACG, yeast fitness 0.551. Against it:
- GUUCCGUUGGUGUAAUGGUAACGGGUGUCCCUCCUAAGGAGAAGACUGCGGGUUCGAGUCCCGUUCGGAACG — higher, 0.576
- GUUCCGUUGGUGUAAUGGUAACGGGUCUUCCUCCUAAGGAGAAGACUGCAGGUUCGACUCCCAUAUGAAACG — lower, ≤ 0.5
- GUUCCGUUGGUGUAAUGGUAACGGGUCUCCCUACUAAGGCGAAGACUGCGGGUUCGAGUCCCGUACGGAACG — higher, 0.955
- GUUCCGUUGGUGUAAUGGUAACGGGUCUCCCUACUAAGGCGAAGACUGCGGGUUCGAGUCCCGUACGGCACG — higher, 0.72
- GUUCCGUUGGUGUAAUGGUAACGGGUCUCCCUACUAAGGCGAAGACUGCGGGCUCGAGUCCCGUACGGAACG — higher, 0.626
- GUUCCGUUGGUGUAAUGGUAACGGGUCUCCCUGCUAAGGAGAAGACUGCGGGUUCGAGUCCCGUACGGAACG — lower, 0.541
- GUUCCGUUGGUGUAAUGGUAACGGGUCUCCCUCCUAAGGAGAAGACUGCGGGUUCGAGUCACGUACAGAACG — lower, ≤ 0.5
- GUUCCGUUGGUGUAAUGGUAACGUGUCUCCCUCCUAAGGAGAAGACUGCGGGUUCGAGUCCCGUACGGAACG — higher, 0.852
- GUUCCGUUGGUGUAAUGGUAACGUGUCUCCCUCGUAAGGAGAAGACUGCGGGUUCGAGUCCCGUACGGAGCG — lower, ≤ 0.5
- GUUCCGUUGGUGUAAUGGUAACGCGUAUCCCUCCUAAGGAGAAGACUGCGGGUUCGAGUCCCGUACGGAACG — higher, 0.791
- GUUCCGUUGGUGUAAUGGUAACGCGUAUCCCUCCUAAGGAGAAGACUACGGGAUCGAGUCGCGUACGGAACG — lower, ≤ 0.5
- GUUCCGUUGGUGUAAUGGUAACGCGUAUCCCUCCUAAGGAGAAGACUGCGGGUUCCAGUCCAGUCCGGAACG — lower, ≤ 0.5
- GUUCCGUUGGUGUAAUGGUAACGCGUGUCCCUCCUGAGGAGAAGACUGCGGGUUCGAGUCCCCUAUGGAACG — lower, ≤ 0.5
- GUUCCGUUGGUGUAAUGGUAACGCGUGUCCCUCCUAAGGAGACGACUGCGGGUUCGAGUCCCGUACGGAACG — higher, 0.577
- GUUCCGUUGGUGUAAUGGUAACGCGUGUCCCUCCUAAGGAGAUGACUGCGGGUUCGAGUCCCGUACGGAACG — lower, 0.52
- GUUCCGUUGGUGUAAUGGUAACGCGUGUCCGUCCUAAGCAGAAGACUGCGGGUUCAAGUCACGUACGGGACG — higher, 0.641
- GUUCCGUUGGUGUAAUGGUAACGCGUGUCCCUCCUAAGCAGAAGACUGCGGGUUCGAGUCCCGUACGGAACG — lower, ≤ 0.5
- GUUCCGUUGGUGUAAUGGUAACGCGUUUCCAUCCCAAGGAGAAGACUGCGGGUUGGAGUCCUGUAUGGACCG — lower, ≤ 0.5
- GUUCCGUUGGUGUAAUGGUAACGCGUUUCCAUCCCAAGGAGAAGACUGCGGGUUGGAGUCCCGUAUGGACCG — lower, 0.512
- GUUCCGUUGGUGUAAUGGUAACGCGUUUCCAUCCCAAGGAGAAGACUUCGGGUUGGAGUCCCGUAUGGACCG — lower, ≤ 0.5
- GUUCCGUUGGUGUAAUGGUAACGCGUUUCCUUCCUCAGGAGAACGCUGCGGGUUCCAGUCCCGUACGGAACG — lower, ≤ 0.5
- GUUCCGUUGGUGUAAUGGUAACGCGUUUCCCUCCUAAGGAGAAGAUUGCGGGUUCGUGUCCCGUACGGAACG — higher, 0.647
- GUUCCGUUGGUGUAAUGGUAACGCGUUUCCCUCCCAAGGAGAAGACUGCGGGUUCGAGUCGCGUACGGAACG — higher, 0.606
- GUUCCGUUGGUGUAAUGGUAACGCGUCUACCUCCUAAGGAGAAGACUGCGGGUUCGAGGCCCGUACGGAACG — lower, ≤ 0.5
- GUUCCGUUGGUGUAAUGGUAACGCGUCUGCUUCCUAAGGAGAAGACUGCGGGUUCGAUUCCCGUGCAGAACG — lower, ≤ 0.5
- GUUCCGUUGGUGUAAUGGUAACGCGUCUGCCUUCUAAGGAGAAGACUGCGGGUUCGAGUCCCGUACGGAACG — lower, ≤ 0.5
- GUUCCGUUGGUGUAAUGGUAACGCGUCUGCCUUCUAAGUAGAAGACUGCGGGUUCGAGUUCCGUUCGGUACG — lower, ≤ 0.5
- GUUCCGUUGGUGUAAUGGUAACGCGUCUUCCUCCUAAGGCGAAGACUGGGGGUUCGAGUCCCGUACGGAACG — higher, 0.648
- GUUCCGUUGGUGUAAUGGUAACGCGUCUUCCUCCUAAGGAGAAGACUGCGGGUUCGUGUCUCGUACGGAACG — lower, ≤ 0.5
- GUUCCGUUGGUGUAAUGGUAACGCGUCUUGCUCCUAAGGAGAAGACUGCGGGUUCGAGUCCCGUACGGAACG — lower, 0.549
- GUUCCGUUGGUGUAAUGGUAACGCGUCUUCCUCCUAAGGAGAAGACUGAGGGUUCGAGUCCCGUACGGAACG — lower, ≤ 0.5
- GUUCCGUUGGUGUAAUGGUAACGCGUCUUCCUCCUAAGGAGAAGACUGCGGGUUUGAGUCCCGUACGGAACG — lower, ≤ 0.5
- GUUCCGUUGGUGUAAUGGUAACGCGUCUUCCUCCUAAGGAGAAGACUGCGGGUUCGAGUCUCGCACGGAACG — lower, ≤ 0.5
- GUUCCGUUGGUGUAAUGGUAACGCGUCUUCCUCCUAAGGAGAAGACUGCGGGUUCGAGUCCCGUAAGGAACG — higher, 0.553
- GUUCCGUUGGUGUAAUGGUAACGCGUCUUCCUCCUAAGGAGAAGACUGCGGGUUCGAGUCCCGUAGGGAACG — lower, ≤ 0.5
- GUUCCGUUGGUGUAAUGGUAACGCGUCUUCCUCCUAAGAAGAAGACUGCGGGUUCGAGUCCCGUACGGAACG — higher, 0.619
- GUUCCGUUGGUGUAAUGGUAACGCGUCUUCCUCCUAAGGAGAAGACUGCGGGUUCGAGUCCCGUACAGAACG — higher, 0.57
- GUUCCGUUGGUGUAAUGGUAACGCGUCUUCCUCCCAAGGAGAAGACUGCGGGUUCGAGUCCCGUACGGAACG — lower, ≤ 0.5
- GUUCCGUUGGUGUAAUGGUAACGCGUCUCACUCCUAAGGAGAAGACUGUGGGUUCGAGUCCCGUACUGAACG — lower, ≤ 0.5
- GUUCCGUUGGUGUAAUGGUAACGCGUCUCACUCCUAAGGAGAAGACUGCGGGUUGGCGUCCCGUACGGAACG — lower, ≤ 0.5
- GUUCCGUUGGUGUAAUGGUAACGCGUCUCACUCCUAAGAAGAAGACAGCGGGUUCGAGUCCCCUACGGAACG — lower, ≤ 0.5
- GUUCCGUUGGUGUAAUGGUAACGCGUCUCACUCCUAAGGAGAAGACUGCGAGUUCGAGUCCCGUACAGAACG — lower, ≤ 0.5
- GUUCCGUUGGUGUAAUGGUAACGCGUCUCACGCCUAAGGAGAAGACUGUGGGUUGGAGUCCCGUACGGAACG — lower, ≤ 0.5
- GUUCCGUUGGUGUAAUGGUAACGCGUCUCACUCCAAAAGAGAAGACUGCGGGUUCGAGUCGCGUACGGAACG — lower, ≤ 0.5
- GUUCCGUUGGUGUAAUGGUAACGCGUCUCGCUCCUAAGGAGAAGACUGCGGGUUCGAGUCCCGUACGGAACG — higher, 0.694
- GUUCCGUUGGUGUAAUGGUAACGCGUCUCUCUCCUAAGGAGUAGACUGCGAGUUCGUGUCCCGUUCGGAUCG — lower, ≤ 0.5
- GUUCCGUUGGUGUAAUGGUAACGCGUCUCUCUCCUAAGGAGAAGACUGCGGGUUCGAGUCCCGUCCGGAACG — lower, ≤ 0.5
- GUUCCGUUGGUGUAAUGGUAACGCGUCUCUCUCGUAAGGAGAAGACUGCGGGUUCGAGUCCCGUACGCAACG — lower, ≤ 0.5
- GUUCCGUUGGUGUAAUGGUAACGCGUCUCUCUCCUAAGGAGAAGACUGUGGGUUCGAGUCCCGUACGGAACG — higher, 0.646
- GUUCCGUUGGUGUAAUGGUAACGCGUCUCUCUCCUAAGGAGAAGACUCCGGGUUCGAGUCCCGUACGCAACG — lower, ≤ 0.5
- GUUCCGUUGGUGUAAUGGUAACGCGUCUCUCUCCUAAGGAGAAGACAGCGGGUUCGAGUCCCGUACCGAACG — lower, ≤ 0.5
- GUUCCGUUGGUGUAAUGGUAACGCGUCUCCAUCCUAGGGAGAAGACUGCGGGUUCGAGUCCCGUACGGAACG — lower, ≤ 0.5
- GUUCCGUUGGUGUAAUGGUAACGCGUCUCCAUCCUAAGGAGGAGACUGCGGGUUAGAGUCCCGUACGGAACG — lower, ≤ 0.5
- GUUCCGUUGGUGUAAUGGUAACGCGUCUCCAUCCUAAGGAGAAGACUGCGGGUUCGCGUCCCGUACGGAACG — lower, ≤ 0.5
- GUUCCGUUGGUGUAAUGGUAACGCGUCUCCAUCCUAAGGAGAAGACUGCGGGUUGGAGUACCGUACGGAGCG — lower, 0.535
- GUUCCGUUGGUGUAAUGGUAACGCGUCUCCAUCCUAAGGAGAAGACUGCGGGUUCGAGUCCCGUACAGAACG — lower, ≤ 0.5
- GUUCCGUUGGUGUAAUGGUAACGCGUCUCCGUCCUAAGGAGAAGACUGCGGGUUCGAGUCCCGUACGGAACG — higher, 0.791
- GUUCCGUUGGUGUAAUGGUAACGCGUCUCCGUCCUAAGGAGACGACUGCGGGUUCGAGUCCCGUACGGAACG — higher, 0.654
- GUUCCGUUGGUGUAAUGGUAACGCGUCUCCGUCCUAAGGAGAAGGCUGCGGGUUCUAGUCCCGUACGGAACG — lower, ≤ 0.5
- GUUCCGUUGGUGUAAUGGUAACGCGUCUCCGUCGUAAGGAGAUGACUGCGGGUUCGAGUCUCGUUCGGAACG — lower, ≤ 0.5
- GUUCCGUUGGUGUAAUGGUAACGCGUCUCCGUCGUAAGGAGAUGACUGCGGGUUCGAGUCCCGUACGCAACG — higher, 0.571
- GUUCCGUUGGUGUAAUGGUAACGCGUCUCCGUCGUAAGGAGAUGACUGCGGGUUCGAGUCCCGUACGCGACG — lower, 0.532
- GUUCCGUUGGUGUAAUGGUAACGCGUCUCCGUCCUAAGGAGAAGACUGCGGGUUCGAGUCCCGGACGGGACG — higher, 0.842
- GUUCCGUUGGUGUAAUGGUAACGCGUCUCCUUCCUAAGGAGAAGACUGCGGGUUCGAGUCCCGUCCGGAACG — lower, 0.52
- GUUCCGUUGGUGUAAUGGUAACGCGUCUCCUUCCUAAGGAGAAGACUGCGGGUUCGAGUACCGAACGGAACG — lower, ≤ 0.5
- GUUCCGUUGGUGUAAUGGUAACGCGUCUCCCUGCUAAGGAGAAGACUGCGGGUUCGAGUCCCGUACGGAACG — higher, 0.734
- GUUCCGUUGGUGUAAUGGUAACGCGUCUCCCUGCUUAGGAGGAGACUGCGGGUUCGAGUCCCGUACGGAACG — lower, ≤ 0.5
- GUUCCGUUGGUGUAAUGGUAACGCGUCUCCCUGCUAAGGAGAAGACUGCGGGUUCGAGUCCCGUCCGGAACG — higher, 0.694
- GUUCCGUUGGUGUAAUGGUAACGCGUCUCCCUGCUAAGGAGAAGACAGCGGGUUCGAGUCCCGGACGGAACG — higher, 0.552
- GUUCCGUUGGUGUAAUGGUAACGCGUCUCCCUUCUAAGGAGAAGACUGCGGGUUCGAGUCCCGUACGGAACG — higher, 0.724
- GUUCCGUUGGUGUAAUGGUAACGCGUCUCCCUUCUGAGAAGAAAACUGCGGGUUGGAGCCCCGUACGGAACG — lower, ≤ 0.5
- GUUCCGUUGGUGUAAUGGUAACGCGUCUCCCUUCUAAGGAGAGGACUGCGGGUUCGAGUCCCGUACGGAACG — higher, 0.595
- GUUCCGUUGGUGUAAUGGUAACGCGUCUCCCUUCUAAGGAGAAGACUGCGGGUUCGAGUCCCGUACGGAUCG — higher, 0.612
- GUUCCGUUGGUGUAAUGGUAACGCGUCUCCCUUCUAAGGAGAAGACUACGGGUUCGAGUCCCGUACGGAACG — higher, 0.58
